According to ChEMBL document CHEMBL4665633, “Cereblon versus VHL: Hijacking E3 ligases against each other using PROTACs” (Bioorg Med Chem, 2019):

Experiments:
Assay type in all cases: cell-based
[1] = molecular target: T1, Protein cereblon/von Hippel-Lindau disease tumor suppressor (Homo sapiens, UniProt P40337+Q96SW2); test: Protac activity at VHL/CRBN in HEK293 cells assessed as CRBN protein abundance at 1 uM after 2 hrs by Western blot analysis relative to DMSO
Procedure, shortened: (§1)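 HEK293 cells (DMEM, 10% FBS, penicillin/streptomycin, L-glutamine; 37 °C, 5% CO2; ≤30 passages) seeded at 1 × 10⁶ per well overnight, then treated with compound at 0.1% v/v final DMSO. Cells were lysed in RIPA with protease inhibitors and benzonase, then clarified. Equal Bradford-quantified protein was immunoblotted for CRBN/VHL. Bands were normalised to β-tubulin and expressed as % of mean 0.1% DMSO vehicle.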

[2] = molecular target: T1, Protein cereblon/von Hippel-Lindau disease tumor suppressor; test: Protac activity at VHL/CRBN in HEK293 cells assessed as CRBN protein abundance at 1 uM after 24 hrs by Western blot analysis relative to DMSO; procedure, shortened: as §1
[3] = molecular target: T1, Protein cereblon/von Hippel-Lindau disease tumor suppressor; test: Protac activity at VHL/CRBN in HEK293 cells assessed as pVHL19 protein abundance at 5 nM after 4 hrs by Western blot analysis relative to DMSO; procedure, shortened: as §1
[4] = molecular target: T1, Protein cereblon/von Hippel-Lindau disease tumor suppressor; test: Protac activity at VHL/CRBN in HEK293 cells assessed as pVHL19 protein abundance at 10000 nM after 4 hrs by Western blot analysis relative to DMSO; procedure, shortened: as §1
[5] = molecular target: T1, Protein cereblon/von Hippel-Lindau disease tumor suppressor; test: Protac activity at VHL/CRBN in HEK293 cells assessed as pVHL30 protein abundance at 10 nM after 4 hrs by Western blot analysis relative to DMSO; procedure, shortened: as §1
[6] = molecular target: T1, Protein cereblon/von Hippel-Lindau disease tumor suppressor; test: Protac activity at VHL/CRBN in HEK293 cells assessed as CRBN protein abundance at 5 nM after 4 hrs by Western blot analysis relative to DMSO; procedure, shortened: as §1
[7] = molecular target: T1, Protein cereblon/von Hippel-Lindau disease tumor suppressor; test: Protac activity at VHL/CRBN in human HeLa cells assessed as pVHL30 protein abundance at 1 uM after 8 hrs by Western blot analysis relative to DMSO
Procedure, shortened: (§2)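 HeLa cells seeded overnight, then exposed to 1 µM compound (0.1% v/v DMSO final) over a time course. Cells were DPBS-washed and RIPA-lysed with protease inhibitors and benzonase; equal protein was loaded. Immunoblots for CRBN and VHL isoforms were quantified against β-tubulin and reported relative to the averaged 0.1% DMSO vehicle.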

[8] = molecular target: T1, Protein cereblon/von Hippel-Lindau disease tumor suppressor; test: Protac activity at VHL/CRBN in human HeLa cells assessed as pVHL30 protein abundance at 1 uM after 24 hrs by Western blot analysis relative to DMSO; procedure, shortened: as §2
[9] = molecular target: T1, Protein cereblon/von Hippel-Lindau disease tumor suppressor; test: Protac activity at VHL/CRBN in human HeLa cells assessed as CRBN protein abundance at 1 uM after 2 hrs by Western blot analysis relative to DMSO; procedure, shortened: as §2
[10] = molecular target: T1, Protein cereblon/von Hippel-Lindau disease tumor suppressor; test: Protac activity at VHL/CRBN in human HeLa cells assessed as CRBN protein abundance at 1 uM after 12 hrs by Western blot analysis relative to DMSO; procedure, shortened: as §2
[11] = molecular target: T1, Protein cereblon/von Hippel-Lindau disease tumor suppressor; test: Protac activity at VHL/CRBN in human HeLa cells assessed as pVHL19 protein abundance at 10000 nM after 4 hrs by Western blot analysis relative to DMSO
Procedure, shortened: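 HeLa cells (5 × 10⁵, DMEM + 10% FBS, 37 °C, 5% CO₂, ≤30 passages) seeded overnight, then treated 4 h with compound at single or graded concentrations (0.1% v/v DMSO final). RIPA lysates equalised by Bradford; SDS-PAGE and anti-CRBN/anti-VHL immunoblots; bands normalised to β-tubulin and expressed as % of mean DMSO vehicle. DC₅₀ from fit of band intensity versus log[concentration].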

T1 sequence (P40337 whole entry, looked up): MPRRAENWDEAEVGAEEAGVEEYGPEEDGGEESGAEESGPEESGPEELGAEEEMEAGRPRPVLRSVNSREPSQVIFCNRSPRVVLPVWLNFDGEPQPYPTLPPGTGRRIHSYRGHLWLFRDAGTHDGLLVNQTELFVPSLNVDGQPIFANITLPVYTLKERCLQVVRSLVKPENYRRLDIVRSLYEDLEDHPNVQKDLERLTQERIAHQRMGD
T1 sequence (Q96SW2 whole entry, looked up): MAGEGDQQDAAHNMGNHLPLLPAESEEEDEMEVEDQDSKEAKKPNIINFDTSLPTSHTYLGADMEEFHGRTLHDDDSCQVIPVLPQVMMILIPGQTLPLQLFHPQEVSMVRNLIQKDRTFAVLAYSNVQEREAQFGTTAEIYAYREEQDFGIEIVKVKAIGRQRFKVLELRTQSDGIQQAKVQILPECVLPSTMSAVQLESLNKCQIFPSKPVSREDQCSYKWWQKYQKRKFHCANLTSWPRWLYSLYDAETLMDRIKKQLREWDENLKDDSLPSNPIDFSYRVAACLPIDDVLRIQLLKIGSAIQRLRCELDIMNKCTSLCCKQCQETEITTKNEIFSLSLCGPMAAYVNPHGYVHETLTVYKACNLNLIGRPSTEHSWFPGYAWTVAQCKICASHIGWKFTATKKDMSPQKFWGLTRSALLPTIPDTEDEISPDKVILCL

- Activity [1]: 9%
- Activity [2]: 6%
- Activity [3]: 108%
- Activity [4]: 106%
- Activity [5]: 135%
- Activity [6]: 102%
- Activity [7]: 116%
- Activity [8]: 97%
- Activity [9]: 27%
- Activity [10]: 12%
- Activity [11]: 124%
SMILES: Cc1ncsc1-c1ccc(CNC(=O)[C@@H]2C[C@@H](O)CN2C(=O)[C@@H](NC(=O)COCCCCCOCCOCCCCCOCC(=O)NCCNc2cccc3c2C(=O)N(C2CCC(=O)NC2=O)C3=O)C(C)(C)C)cc1 (stereo partly specified)
